Results from paper PMC3326416 (Journal of the American Chemical Society, 2012).
pIC50: −log10 of the molar value. Where “and” joins values, the source holds several entries; their conditions need not be identical. Equal entries are not always repeated. Entries after “also recorded” stand apart in the source; their conditions may differ.

Key:
PME-1 [1] = settings: acylation of active-site serine nucleophile; cited from earlier work
PME-1 [2] = target: T1, PME-1 (Mus musculus, UniProt Q8BVQ5); assay: ABPP-SILAC in Neuro-2A cells, PME-1; format: cell-based; settings: 100 nM, 2 h
T1 sequence (Q8BVQ5 1-386): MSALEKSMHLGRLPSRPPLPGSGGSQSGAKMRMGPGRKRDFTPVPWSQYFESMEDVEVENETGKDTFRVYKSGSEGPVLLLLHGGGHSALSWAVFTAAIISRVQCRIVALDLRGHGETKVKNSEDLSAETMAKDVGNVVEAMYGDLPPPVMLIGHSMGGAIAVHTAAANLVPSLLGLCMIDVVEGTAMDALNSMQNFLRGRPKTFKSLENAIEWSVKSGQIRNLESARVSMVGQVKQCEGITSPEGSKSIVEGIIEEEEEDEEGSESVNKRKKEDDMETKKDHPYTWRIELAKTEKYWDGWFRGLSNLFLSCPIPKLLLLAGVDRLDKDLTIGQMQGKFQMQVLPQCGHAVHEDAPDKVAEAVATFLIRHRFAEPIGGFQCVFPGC
Summary of the method: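 Neuro-2A cells were grown in isotopically light or heavy amino acids: light cells got DMSO, heavy cells got test compound at 100 nM for 2 h. Proteomes were labelled with FP-biotin, mixed 1:1, avidin-enriched and analysed by LC/LC-MS/MS on an LTQ-Velos Orbitrap. Activity is the heavy:light MS1 ion ratio of tryptic peptides, reported as mean ± SEM over all peptides quantified per hydrolase.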

ABHD10 [3] = target: T2, ABHD10 (Mus musculus, UniProt Q6PE15); assay: Competitive ABPP of Neuro2A proteomes; format: biochemical
T2 sequence (Q6PE15 44-297): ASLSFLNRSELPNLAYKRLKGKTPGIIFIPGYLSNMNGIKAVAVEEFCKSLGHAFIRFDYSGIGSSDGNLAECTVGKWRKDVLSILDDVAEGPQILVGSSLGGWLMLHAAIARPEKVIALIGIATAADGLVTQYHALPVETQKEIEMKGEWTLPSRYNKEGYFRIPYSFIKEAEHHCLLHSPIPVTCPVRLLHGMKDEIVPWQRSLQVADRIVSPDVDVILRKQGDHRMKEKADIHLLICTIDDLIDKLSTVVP

PME-1 [4] = target: T1, PME-1; assay: Gel-based ABPP in situ in Neuro2A cells, PME-1; format: cell-based; settings: up to 10 µM, 2 h
Summary of the method: (§1)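 Intact Neuro-2A cells were treated with test compound at 10–0.001 µM for 2 h. Membrane and soluble proteomes were then analysed by gel-based competitive ABPP, and IC50 was derived from the gel signal. Data are mean ± SEM, n = 3/group.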

ABHD10 [5] = target: T2, ABHD10; assay: Gel-based ABPP in situ in Neuro2A cells, ABHD10; format: cell-based; settings: single treatment, 250 nM
Summary of the method: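 Neuro-2A cells received a single in situ treatment with test compound at 250 nM. ABHD10 activity was then followed by gel-based ABPP of cell proteomes over a period of up to 6 h after treatment.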

serine hydrolases = assay: Gel-based ABPP in situ in Neuro2A cells, off-target serine hydrolases; format: cell-based, mouse
Summary of the method: as §1

ABHD10 [6] = target: T2, ABHD10; assay: ABPP-SILAC in BW5147-derived mouse T-cell hybridoma cells, ABHD10; format: cell-based
Summary of the method: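 ABPP-SILAC in a second line, BW5147-derived mouse T-cell hybridoma cells. Cells were cultured in light or heavy amino acids and treated with DMSO or test compound. Proteomes were FP-biotin-labelled, combined 1:1, avidin-enriched and analysed by LC/LC-MS/MS. Serine hydrolase activity was quantified from heavy:light MS1 ratios of tryptic peptides.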

ABHD10 [7] = target: T2, ABHD10; assay: ABPP-SILAC in Neuro-2A cells, ABHD10; format: cell-based

selectivity for ABHD10 over ABHD6, PREP, PME-1, and other serine hydrolases (ABHD10 [3]) | pIC50 (ABHD10 [3]; read-out: IC50 ABHD10, in vitro) | inhibition of PME-1 in situ (PME-1 [4]) | time complete inhibition of ABHD10 was maintained (ABHD10 [5]) | inhibition of ABHD10 in second cell line (ABHD10 [6]) | inhibition of ABHD10 (ABPP-SILAC), in words (ABHD10 [7]; 100 nM, 2 h) | loss in ABHD10 activity (ABHD10 [7]; 100 nM, 2 h, ABPP-SILAC, ~40 serine hydrolase activities detected) [%] | inhibition of ABHD10 at higher concentration (ABHD10 [7]; 250 nM) | SMILES | inhibition of PME-1 in cells and mice (PME-1 [1]) | disruption of PME-1 activity (ABPP-SILAC) (PME-1 [2]) | concentration at which off-targets are detected (serine hydrolases) [µM]
 |  |  |  |  |  |  |  | COC(=O)N1C(=O)[C@](c2ccccc2)(C2CCCC2)N1C(=O)OC [ABL127] | irreversibly inhibit | complete and selective disruption; also recorded: selective inhibition | 
at least 40 fold | ~7.52 and 7.52 | no significant inhibition | at least 6 h | complete and selective inhibition | selective inhibition | > 95 | complete and selective inhibition | CCC1(c2ccc(C)cc2)C(=O)N(C(=O)OC(C)C)N1C(=O)OC(C)C (centres unmarked) [ABL303] |  |  | ≥ 1
